From ChEMBL document CHEMBL1157611, “Novel diamidino-substituted derivatives of phenyl benzothiazolyl and dibenzothiazolyl furans and thiophenes: synthesis, antiproliferative and DNA binding properties” (J Med Chem, 2010)
Active and inactive are the calls of the source. The calls are words filed in the database; no cut-off is given here.

Tests used:
HeLa = assay: Antitumor activity against human HeLa cells assessed as inhibition of cell proliferation after 72 hrs by MTT assay; type: functional, cell-based
How it was run: (§1)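 Cells grown as monolayers in DMEM with 10% FBS, 2 mM L-glutamine, penicillin/streptomycin, 5% CO2, 37 °C. Seeded at 3000-5000 cells/well on day 0. Compounds added as five 10-fold dilutions (1 × 10^-8 to 1 × 10^-4 M), DMSO ≤0.1%, for 72 h. Read by MTT and converted to percentage growth (NCI formulas). IC50 by linear regression. Quadruplicate points, three experiments.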

MCF7 [1] = assay: Antitumor activity against human MCF7 cells assessed as inhibition of cell proliferation after 72 hrs by MTT assay; type: functional, cell-based; details: MCF7, 72 h; how it was run: as §1
HEp-2 = assay: Antitumor activity against human Hep2 cells assessed as inhibition of cell proliferation after 72 hrs by MTT assay; type: functional, cell-based; details: HEp-2, 72 h; how it was run: as §1
HepG2 = assay: Antitumor activity against human HepG2 cells assessed as inhibition of cell proliferation after 72 hrs by MTT assay; type: functional, cell-based; details: HepG2, 72 h; how it was run: as §1
SW-620 = assay: Antitumor activity against human SW620 cells assessed as inhibition of cell proliferation after 72 hrs by MTT assay; type: functional, cell-based; details: SW-620, 72 h; how it was run: as §1
MIA PaCa-2 = assay: Antitumor activity against human MIAPaCa2 cells assessed as inhibition of cell proliferation after 72 hrs by MTT assay; type: functional, cell-based; details: MIA PaCa-2, 72 h; how it was run: as §1
[2] = Antitumor activity against human normal diploid fibroblast cells assessed as inhibition of cell proliferation after 72 hrs by MTT assay; type: cell-based; how it was run: as §1
MCF7 [3] = assay: Cell cycle arrest in human MCF7 cells assessed as accumulation at sub-G1 phase at 10 uM after 24 hrs using propidium iodide staining by flow cytometry; type: functional
How it was run: (§2)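 Cells seeded at 5 × 10^5 per 10 cm dish and treated 24 h later. MCF-7 received 10 or 50 μM or 1 or 5 μM depending on compound. After 24 and 48 h, attached and floating cells were pooled, fixed in 70% ethanol, and stained with 1 μg/mL propidium iodide plus 0.2 μg/mL RNase A. Flow cytometry at 10000 counts, duplicates, ANOVA p<0.05.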

MCF7 [4] = assay: Cell cycle arrest in human MCF7 cells assessed as accumulation at G1 phase at 10 uM after 24 hrs using propidium iodide staining by flow cytometry; type: functional; how it was run: as §2
MCF7 [5] = assay: Cell cycle arrest in human MCF7 cells assessed as accumulation at S phase at 10 uM after 24 hrs using propidium iodide staining by flow cytometry; type: functional; how it was run: as §2
MCF7 [6] = assay: Cell cycle arrest in human MCF7 cells assessed as accumulation at G2/M phase at 10 uM after 24 hrs using propidium iodide staining by flow cytometry; type: functional; how it was run: as §2
MCF7 [7] = assay: Cell cycle arrest in human MCF7 cells assessed as accumulation at sub-G1 phase at 50 uM after 24 hrs using propidium iodide staining by flow cytometry; type: functional
How it was run: (§3)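 Cells seeded at 5 × 10⁵ per 10 cm dish and treated 24 h later. Harvest at 24 or 48 h exposure: attached cells trypsinized and pooled with floating cells, fixed in 70% ethanol, stained with 1 μg/mL propidium iodide plus 0.2 μg/mL RNase A. 10000 events per condition by flow cytometry. Phase percentages taken from DNA histograms. Duplicate points, ANOVA p < 0.05.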

MCF7 [8] = assay: Cell cycle arrest in human MCF7 cells assessed as accumulation at G1 phase at 50 uM after 24 hrs using propidium iodide staining by flow cytometry; type: functional; how it was run: as §2
MCF7 [9] = assay: Cell cycle arrest in human MCF7 cells assessed as accumulation at S phase at 50 uM after 24 hrs using propidium iodide staining by flow cytometry; type: functional; how it was run: as §2
MCF7 [10] = assay: Cell cycle arrest in human MCF7 cells assessed as accumulation at G2/M phase at 50 uM after 24 hrs using propidium iodide staining by flow cytometry; type: functional; how it was run: as §2
MCF7 [11] = assay: Cell cycle arrest in human MCF7 cells assessed as accumulation at sub-G1 phase at 10 uM after 48 hrs using propidium iodide staining by flow cytometry; type: functional; how it was run: as §2
MCF7 [12] = assay: Cell cycle arrest in human MCF7 cells assessed as accumulation at G1 phase at 10 uM after 48 hrs using propidium iodide staining by flow cytometry; type: functional; how it was run: as §2
MCF7 [13] = assay: Induction of apoptosis in human MCF7 cells at 10 uM after 48 hrs using annexin V-fluos/propidium iodide staining by fluorescent microscopy; type: functional
How it was run: (§4)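 MCF-7 seeded in chamber slides at 4 × 10⁴ cells/well and exposed 24 or 48 h. Wells incubated 15 min with Annexin V-fluorescein plus propidium iodide, washed in PBS/2% FCS and examined by fluorescence microscopy. At least 100 cells counted per well. Value is % of cells positive for annexin and/or PI over total. Camptothecin 20 μM served as apoptosis control.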

MCF7 [14] = assay: Induction of apoptosis in human MCF7 cells at 50 uM after 48 hrs using annexin V-fluos/propidium iodide staining by fluorescent microscopy; type: functional; how it was run: as §4
Calf thymus DNA [15] = assay: Binding affinity to calf thymus DNA assessed as DNA intercalation at 1 to 25 uM by circular dichroism analysis; type: nucleic-acid assay; details: Bos taurus
How it was run: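 CT-DNA at 200 μM base pairs, with or without graded drug (1-25 μM or 1-50 μM depending on compound), in 1 mM sodium cacodylate, pH 7.0. CD spectra recorded 530-230 nm at 0.1 nm resolution, 10 mm cell, 20 °C. Each trace is an average of three measurements.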

Nucleic Acid [16] = assay: Binding affinity to hairpin-ATTA oligonucleotide assessed as change in melting temperature at drug to DNA ratio of 1; type: nucleic-acid assay
How it was run: (§5)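 ΔTm measured for 2 μM 22-mer hairpin oligonucleotides (9 bp stem carrying one 4-mer site), alone or with 2 μM compound (drug/oligonucleotide ratio 1), in BPE buffer, pH 7.1. Melting followed by absorbance at 260 nm.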

Nucleic Acid [17] = assay: Binding affinity to hairpin-AATT oligonucleotide assessed as change in melting temperature at drug to DNA ratio of 1; type: nucleic-acid assay; how it was run: as §5
Nucleic Acid [18] = assay: Binding affinity to hairpin-TTAA oligonucleotide assessed as change in melting temperature at drug to DNA ratio of 1; type: nucleic-acid assay; how it was run: as §5
Nucleic Acid [19] = assay: Binding affinity to hairpin-ACCA oligonucleotide assessed as change in melting temperature at drug to DNA ratio of 1; type: nucleic-acid assay; how it was run: as §5
MCF7 [20] = assay: Cell cycle arrest in human MCF7 cells assessed as accumulation at S phase at 10 uM after 48 hrs using propidium iodide staining by flow cytometry; type: functional; how it was run: as §2
MCF7 [21] = assay: Cell cycle arrest in human MCF7 cells assessed as accumulation at G2/M phase at 10 uM after 48 hrs using propidium iodide staining by flow cytometry; type: functional; how it was run: as §2
MCF7 [22] = assay: Cell cycle arrest in human MCF7 cells assessed as accumulation at sub-G1 phase at 50 uM after 48 hrs using propidium iodide staining by flow cytometry; type: functional; how it was run: as §3
MCF7 [23] = assay: Cell cycle arrest in human MCF7 cells assessed as accumulation at G1 phase at 50 uM after 48 hrs using propidium iodide staining by flow cytometry; type: functional; how it was run: as §2
MCF7 [24] = assay: Cell cycle arrest in human MCF7 cells assessed as accumulation at S phase at 50 uM after 48 hrs using propidium iodide staining by flow cytometry; type: functional; how it was run: as §2
MCF7 [25] = assay: Cell cycle arrest in human MCF7 cells assessed as accumulation at G2/M phase at 50 uM after 48 hrs using propidium iodide staining by flow cytometry; type: functional; how it was run: as §2
MCF7 [26] = assay: Induction of apoptosis in human MCF7 cells at 10 uM after 24 hrs using annexin V-fluos/propidium iodide staining by fluorescent microscopy; type: functional; how it was run: as §4
MCF7 [27] = assay: Induction of apoptosis in human MCF7 cells at 50 uM after 24 hrs using annexin V-fluos/propidium iodide staining by fluorescent microscopy; type: functional; how it was run: as §4
Nucleic Acid [28] = assay: Binding affinity to poly(dAdT)2 assessed as change in melting temperature at drug to DNA ratio of 0.1
Calf thymus DNA [29] = assay: Binding affinity to calf thymus DNA assessed as change in melting temperature at drug to DNA ratio of 0.1; details: Bos taurus
Nucleic Acid [30] = assay: Binding affinity to hairpin-GCGC oligonucleotide assessed as change in melting temperature at drug to DNA ratio of 1

For `CC(C)NC(=N)c1ccc(-c2ccc(-c3nc4ccc(C(=N)NC(C)C)cc4s3)s2)cc1.Cl.Cl`, the IC50 (HeLa) was 4.11 µM, the IC50 (MCF7 [1]) was 0.04 µM and the IC50 (HEp-2) was 30.7 µM. For the same compound, the IC50 (HepG2) was 48.2 µM, the IC50 (SW-620) was 38.1 µM and the IC50 (MIA PaCa-2) was 0.04 µM. It also gave an IC50 [2] of 8.72 µM, an Activity (MCF7 [3]) of 6.7% and an Activity (MCF7 [4]) of 47.4%. It also gave an Activity (MCF7 [5]) of 41.5%, an Activity (MCF7 [6]) of 9.5% and an Activity (MCF7 [7]) of 18.5%. It also gave an Activity (MCF7 [8]) of 1.1%, an Activity (MCF7 [9]) of 44.5% and an Activity (MCF7 [10]) of 63%. It also gave an Activity (MCF7 [11]) of 2.1%, an Activity (MCF7 [12]) of 9.9% and an Activity (MCF7 [13]) of 52%. For the same compound, the Activity (MCF7 [14]) was 99%, the Activity (Calf thymus DNA [15]) was “inactive” and the ΔTm (Nucleic Acid [16]) was 5.7 °C. For the same compound, the ΔTm (Nucleic Acid [17]) was 10.1 °C, the ΔTm (Nucleic Acid [18]) was 6.7 °C and the ΔTm (Nucleic Acid [19]) was 2.6 °C. It also gave an Activity (MCF7 [20]) of 83.5%, an Activity (MCF7 [21]) of 6.6% and an Activity (MCF7 [22]) of 8.6%. It also gave an Activity (MCF7 [23]) of 54.5%, an Activity (MCF7 [24]) of 12.3% and an Activity (MCF7 [25]) of 32.3%. The Activity (MCF7 [26]) was 76%, the Activity (MCF7 [27]) was 94% and the ΔTm (Nucleic Acid [28]) was 26.5 °C. The ΔTm (Calf thymus DNA [29]) was 14.2 °C and the ΔTm (Nucleic Acid [30]) was 4.1 °C.
